Shown are actives, neighbours in structure and some others; about 1.9% of the full set was active somewhere.
IDE cell activ: human IDE activators in live cells, primary screen, fluorescence polarization, HEK cells, FAbeta-B substrate. Insulin-degrading enzyme (Homo sapiens), P14735. actives 0.073% (n = 340,000). FAbeta-B cleavage; 0% vehicle, 100% cell-free pure enzyme wells. activation, % at 5.96 µM. AID 493087, 2011;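 active = activation above the mean of all tested compounds plus 3 SD, set per screening campaign, cut at about 17% in these data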
procasp3 activ: activators of human procaspase-3 D3A mutant, primary screen, biochemical, absorbance, PC-3 D3A mutant, single concentration. Caspase-3 (Homo sapiens), P42574. recombinant procaspase-3 D3A, Ac-DEVD-pNA absorbance 405 nm. activation, % at 8.5 µM. actives 0.11% (n = 330,000). AID 463141, 2010;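 active = activation above the mean of all tested compounds plus 3 SD, cut at about 21% in these data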
Target sequence (P42574 whole entry D9A/D28A/D175A): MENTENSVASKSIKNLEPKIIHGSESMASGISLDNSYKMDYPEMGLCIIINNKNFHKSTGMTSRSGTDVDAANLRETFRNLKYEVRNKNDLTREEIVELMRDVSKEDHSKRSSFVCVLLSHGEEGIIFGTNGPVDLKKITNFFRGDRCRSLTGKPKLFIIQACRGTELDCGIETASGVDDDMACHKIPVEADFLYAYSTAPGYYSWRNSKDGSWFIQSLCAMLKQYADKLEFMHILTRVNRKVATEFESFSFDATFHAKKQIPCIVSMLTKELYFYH
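Evaluation: percent activation relative to control range; Material: Procaspase-3 D3A mutant, all three cleavage aspartates alanine; Compound: single dose, 8.5 µM nominal compound, 0.8% DMSO; Replication: one well per compound; Signal: absorbance at 405 nm, 0 and 120 min; Schedule: 1 h preincubation plus 2 h reaction at 25 °C.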
IDE cell inh: human IDE inhibitors in live cells, primary screen, fluorescence polarization, HEK cells, FAbetaB substrate | Insulin-degrading enzyme (Homo sapiens), P14735 | FAbetaB cleavage | inhibition, % at 5.59 µM | actives 0.41% (n = 320,000) | AID 434962, 2010;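 active = percent inhibition above the average of all tested compounds plus 3 SD, set per screening campaign, cut at about 16% in these data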;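 also: IDE supplied by intact live HEK cells; FP after avidin binding of uncleaved biotin substrate so inhibition keeps polarization high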
UBC13 inh: UBC13 polyubiquitin chain formation inhibitors, primary screen, biochemical, TR-FRET, uHTS; inhibition, % at 20 µM; actives 0.47% (n = 330,000); AID 485273, 2010; Ubiquitin-conjugating enzyme E2 N (Homo sapiens), P61088; in the data active = inhibition above about 45%, passing the limit was not always enough
Target sequence (P61088 whole entry, looked up): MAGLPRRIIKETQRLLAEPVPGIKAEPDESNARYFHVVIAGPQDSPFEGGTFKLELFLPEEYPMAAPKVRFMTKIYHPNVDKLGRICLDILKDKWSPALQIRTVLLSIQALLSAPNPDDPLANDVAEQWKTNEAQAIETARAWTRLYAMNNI
procasp7 counter: procaspase-7 activators, primary screen, counter-screen for procaspase-3 activator project, biochemical, absorbance, HTS, human; Caspase-7 (Homo sapiens), P55210; recombinant procaspase-7, Ac-DEVD-pNA absorbance 405 nm; D23A/D198A/D206A triple mutant, cannot self-cleave; scale: DMSO 0, 5 µM enzyme 100; activation, % at 8.5 µM; actives 0.093% (n = 330,000); AID 463210, 2010;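 active = percent activation above the screen-wide mean plus 3 SD, cut at about 25% in these data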
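Assay system: Uncleavable procaspase-7 mutant enzyme; Input: 2 µM procaspase-7 mutant as dispensed; Also added: DEVD-pNA substrate; Medium: Zinc-free HEPES pH 7.4 with 300 mM NaCl, 0.01% Triton X-100; Timing: 1 h compound preincubation, 2 h substrate cleavage, 25 °C; Measured by: Epi-absorbance of released pNA at 405 nm, two timepoints.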
PHOSPHO1 block: PubChem AID 1565. recombinant PHOSPHO1, absorbance phosphatase assay. Phosphoethanolamine/phosphocholine phosphatase (Homo sapiens), Q8TCT1. actives 1.1% (n = 290,000). inhibition, % at 13.3 µM; in the data active = inhibition above about 60%
PC3 D3A act: procaspase-3 activators, counter-screen for dual procaspase-3/7 activator project, biochemical, absorbance, PC-3 D3A mutant, human. shares compounds with procasp7 counter. recombinant PC-3 D3A, Ac-DEVD-pNA absorbance 405 nm; aspartates 9, 28, 175 changed to alanine; 100% = enzyme control. activation, % at 8.5 µM. 290 tested, under 10 active. AID 493114, 2011;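 active = mean percent activation across triplicates above a set limit taken from the earlier primary procaspase-3 screen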
Procasp7 act: activation of procaspase-7 enzyme – biochemical, absorbance, human, dual procaspase-3/-7 activator project, confirmation; shares compounds with procasp7 counter; recombinant procaspase-7, Ac-DEVD-pNA absorbance 405 nm; D23A/D198A/D206A mutant that cannot self-cleave; activation, % at 8.5 µM; 290 tested, under 10 active;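 active = mean activation above a set limit carried over from the earlier primary screen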
Large screens that a line does not name were inactive (follow-up assays come after a bar, where shown).

Cc1ccc(S(=O)(=O)CCC(=O)N(CCN2CCOCC2)c2nc3ccccc3s2)cc1	none (no result: PHOSPHO1 block)
CC(=O)C1=C(C)Nc2ncnn2C1c1ccc(Br)cc1 (stereo unspecified)	none (no result: PHOSPHO1 block)
O=C(Nc1sc2c(c1C(=O)NCC1CCCO1)CCCC2)c1cccs1 (stereo unspecified)	procasp7 counter 37 | PC3 D3A act inactive | Procasp7 act inactive
CCOC(=O)CSc1nc2ccccc2c(=O)n1C	none
CCN(CC)c1ccc(C(=O)OCc2cc(=O)oc3cc(O)ccc23)cc1	procasp3 activ 32, procasp7 counter 40 | PC3 D3A act inactive | Procasp7 act inactive
Nc1cc2c3ccccc3ccc2c2ccccc12	none (no result: procasp3 activ, IDE cell inh, UBC13 inh, procasp7 counter, PHOSPHO1 block)
CC(=O)c1c(C)[nH]c(=S)c(C#N)c1-c1ccc(Cl)cc1	UBC13 inh inconclusive (no result: IDE cell activ)
CNC(=O)COc1ccc(Nc2nnc(-c3ccc(C)c(S(N)(=O)=O)c3)c3ccccc23)cc1	none
C=CCNC1=C(Cl)C(=O)N(c2cccc(Cl)c2Cl)C1=O	procasp7 counter 32 | PC3 D3A act inactive | Procasp7 act inactive
COc1ccc(-c2cc(C(=O)OC3CCOC3=O)c3ccccc3n2)cc1 (stereo unspecified)	procasp3 activ 26, procasp7 counter 28 | PC3 D3A act inactive | Procasp7 act inactive
COc1ccc(C2CC(c3ccccc3F)=NN2c2ccc(S(N)(=O)=O)cc2)cc1 (stereo unspecified)	procasp3 activ 34, procasp7 counter 35 (no result: IDE cell inh, UBC13 inh, PHOSPHO1 block) | PC3 D3A act inactive | Procasp7 act inactive
O=C(c1ccco1)N1CCN(C(=O)c2ccc(-c3ccc(Cl)cc3)o2)CC1	none (no result: PHOSPHO1 block)
Cc1cccc(NC(=O)CSc2nnc(CN3CCOCC3)n2C)c1C	none
COC(=O)C1=C(C)NC(C)=C(C(=O)OC)C1c1ccc(OC(=O)c2oc3ccccc3c2C)c(OC)c1	procasp3 activ 35, procasp7 counter 81 | PC3 D3A act inactive | Procasp7 act inactive
COc1cccc(NC(=S)NNC(=O)c2ccccc2OC(F)F)c1	none
N#Cc1c2c(c(Nc3ccccc3)n3c1nc1ccccc13)CCC2	procasp7 counter 61 | PC3 D3A act inactive | Procasp7 act inactive
Cc1cccc2[nH]c(CCNC(=O)C3CCC(=O)N(CCc4cccc(F)c4)C3)nc12 (stereo unspecified)	none
COc1ccc(OC)c(/C=C/C(=O)N2CCN(S(=O)(=O)c3ccc(C)cc3C)CC2)c1	procasp7 counter 32 (no result: PHOSPHO1 block) | PC3 D3A act inactive | Procasp7 act inactive
Cc1ccc(S(=O)(=O)CCN2CCC(n3cccc3)CC2)cc1	none
Cc1c(C(=O)N/N=C/c2ccc(N(C)C)cc2)[nH]c2ccc(Cl)cc12	procasp7 counter 35 | PC3 D3A act inactive | Procasp7 act inactive
O=C(COc1ccc(C(=O)c2ccccc2)cc1)Nc1cccnc1	none
CCOC(=O)/C(C#N)=C/Nc1cc(OC)ccc1OC	procasp3 activ 95, procasp7 counter 87 | PC3 D3A act inactive | Procasp7 act inactive
